Screening results as filed in PubChem.
A selection: hits, their analogues and other compounds. The true share with any hit is near 3.5%.
MrgX1 ag = agonists of human MrgX1 receptor, primary screen, HEK293 cells, Fluo-4 calcium flux. Mas-related G-protein coupled receptor member X1 (Homo sapiens), Q96LB2. Fluo-4 calcium fluorescence, agonist mode; active compounds read high. B-score at 10 µM. 310,000 tested, 0.44% active. AID 588627, 2011;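 active = calcium response B-score plate-corrected fluorescence ratio at least 3 library SD, with starting fluorescence B-score inside 5 SD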
Target sequence (Q96LB2 whole entry, looked up): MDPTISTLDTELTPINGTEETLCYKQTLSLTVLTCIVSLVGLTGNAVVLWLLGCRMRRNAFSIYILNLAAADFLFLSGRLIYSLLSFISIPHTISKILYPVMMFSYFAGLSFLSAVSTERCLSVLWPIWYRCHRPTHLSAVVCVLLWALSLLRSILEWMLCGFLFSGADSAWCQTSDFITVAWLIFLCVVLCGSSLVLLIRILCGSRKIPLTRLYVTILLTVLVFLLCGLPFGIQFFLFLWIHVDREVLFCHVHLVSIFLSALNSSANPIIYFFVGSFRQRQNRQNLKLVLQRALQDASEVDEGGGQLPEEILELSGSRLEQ
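Test system: HEK293 cells stably expressing human MrgX1 receptor; Input: fifteen thousand cells per well; Dosing: compound delivered in addition one of three; Schedule: overnight seeding, then 1 h dark dye loading; Technique: Fluo-4 NW calcium fluorescence; Measure: B-scored fluorescence response ratio; Controls: positive and negative controls per plate.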
MrgX1 allo act = positive allosteric modulators of MrgX1, primary screen, HEK293 cells, Fluo-4 calcium flux. Mas-related G-protein coupled receptor member X1 (Homo sapiens), Q96LB2. FDSS; active compounds read high. B-score at 10 µM. 310,000 tested, 0.63% active. AID 588675, 2011;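 active = plate-corrected calcium response at least 3 library SD above typical, normal starting fluorescence, not activating the receptor alone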;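 also: compound read alongside a low EC10 to EC30 dose of BAM8-22 agonist; peak minus trough fluorescence over baseline measured at the second addition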
RGS4 act = RGS4 potentiators or activators, primary screen, cell-based, HEK293 M3R inducible RGS4, calcium flux | carbachol calcium flux Fluo4; active compounds read low | 310,000 tested, 0.92% active | B-score at 10 µM | AID 463111, 2010;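 active = B-score of the integrated calcium signal more than 4 SD below the library mean, with starting fluorescence not abnormally high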;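 also: negative B-score means reduced calcium response which marks RGS4 activation or potentiation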
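Assay system: HEK293 FlpIn-TREx cells, stable M3R, doxycycline-inducible RGS4 / Probe or stimulus: carbachol, ECmax concentration / Times: overnight RGS4 induction, 30 min dye load 37 °C, 20 min compound RT / Signal: kinetic calcium fluorescence imaging with Fluo4-AM dye, 2 µM / Measure: Agonist-evoked peak-minus-minimum fluorescence over baseline, integrated ratio, B score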
RGS4 inh = RGS4 inhibitors, primary screen, cell-based, HEK293 M3R inducible RGS4, calcium flux | Fluo-4 calcium flux; active compounds read high; triggered by carbachol at its EC20 | B-score at 10 µM | 310,000 tested, 0.45% active;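 active = B-score, a plate-corrected calcium signal, over three deviations above library mean, with baseline fluorescence within five deviations of library mean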;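 also: RGS4 expression induced by doxycycline in cells with stable M3 receptor; B-score is computed from the integrated fluorescence ratio over baseline after carbachol; higher B-score means a larger calcium signal and so more RGS4 inhibition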
Target sequence (P49798 whole entry, looked up): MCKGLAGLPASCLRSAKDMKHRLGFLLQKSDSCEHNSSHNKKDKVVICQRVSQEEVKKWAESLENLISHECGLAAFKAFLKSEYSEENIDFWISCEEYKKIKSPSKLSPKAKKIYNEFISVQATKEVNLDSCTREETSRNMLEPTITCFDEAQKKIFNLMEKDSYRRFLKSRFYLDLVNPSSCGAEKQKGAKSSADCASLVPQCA
MrgX1 antagonist = antagonists of human MrgX1 receptor, primary screen, HEK293 cells, Fluo-4 calcium flux; B-score at 10 µM; Mas-related G-protein coupled receptor member X1 (Homo sapiens), Q96LB2; 310,000 tested, 1.3% active; AID 588676, 2011; BAM8-22 antagonism; active compounds read low;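 active = calcium-response B-score plate-corrected more than 3 library SD below zero, starting fluorescence within 5 deviations, no agonist response on first addition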;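 also: peak minus trough fluorescence over baseline after final BAM8-22 challenge near maximal dose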
RGS4 activ val = reduced carbachol calcium response, RGS4-induced M3R cells, confirmation, RGS4 activator project, cell-based, HEK293 M3R/RGS4 inducible, calcium flux, duplicate | shares compounds with RGS4 act | carbachol calcium flux Fluo4 | inhibition, % at 10 µM | 1,100 tested, 89% active | AID 602282, 2012;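 active = inhibition above 3 SD of the buffer control wells, cut at about 41% in these data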;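 also: signal is the integrated peak-minus-minimum Fluo4 fluorescence over baseline ratio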
M3R Ca counter = activity in cells without induced RGS4 expression | HEK293 M3R non-induced RGS4, Fluo4 calcium flux; after carbachol challenge at its EC90 | 1,100 tested, 82% active | shares compounds with RGS4 act | AID 602283 | inhibition, % at 10 µM;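 active = inhibition exceeding 3 SD of buffer-only control wells, cut at about 26% in these data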;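 also: percent drop in integrated peak-minus-baseline over baseline Fluo4 ratio after carbachol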
MrgX1 ag reconf = MrgX1 receptor agonists, duplicate retest, confirmation, HEK293 cells, Fluo-4 calcium flux. shares compounds with MrgX1 ag. Fluo-4 calcium fluorescence, FDSS. activation, % at 10 µM. 600 tested, 78% active. AID 602412, 2012;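 active = calcium signal rise, corrected for plate position, at least 3 library SD high, with starting brightness within 5 such deviations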
MrgX1 PAM conf = MrgX1 positive allosteric modulators, duplicate retest, confirmation, HEK293 cells, Fluo-4 calcium flux; shares compounds with MrgX1 allo act; Fluo-4 calcium fluorescence, FDSS; activation (ratio percentage), % at 10 µM; 1,200 tested, 13% active; AID 602413, 2012;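 active = ratio at least 3 SD above the weak peptide control, stable starting fluorescence, no direct agonism earlier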;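 also: compound followed by low BAM8-22 agonist challenge near EC20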
MrgX1 ant reconf = MrgX1 receptor antagonists, duplicate retest, confirmation, HEK293 cells, Fluo-4 calcium flux; remaining BAM8-22 calcium response % of control (active compounds read low), % at 10 µM; 2,300 tested, 19% active; BAM8-22 calcium flux; active compounds read low; AID 602420, 2012; shares compounds with MrgX1 antagonist;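 active = remaining agonist calcium response no higher than 100% minus 3 SD of agonist-only control wells, with starting fluorescence near control levels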;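 also: agonist BAM8-22 given at a near maximal EC90 to ECmax level; peak minus minimum fluorescence divided by baseline after agonist addition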
HEK293 Ca flux = nonspecific calcium signal in parental HEK293, confirmation, counter-screen for MrgX1 antagonist project, parental HEK293 cells, Fluo-4 calcium flux; shares compounds with MrgX1 antagonist; Fluo-4 calcium fluorescence, FDSS; 4,000 tested, 2% active; fluorescence ratio F(max-min)/F0 at 10 µM;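 active = duplicate-averaged calcium fluorescence ratio at least three times the standard deviation of buffer wells, a nonspecific response in parental cells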
HEK293 Ca counter = calcium response in parental HEK293 cells, primary screen, counter-screen for MrgX1 allosteric activator project, cell-based, Fluo-4 calcium flux, duplicate; shares compounds with MrgX1 antagonist; Fluo-4 fluorescence ratio; active compounds read high; fluorescence ratio F(max-min)/F0 at 10 µM; 4,000 tested, 0.4% active; AID 624114, 2012;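 active = calcium fluorescence ratio, averaged over duplicates, at least 3 SD of the buffer-well ratio, meaning a nonspecific response in receptor-free cells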;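 also: untransfected parental HEK293 lacking MrgX1 used as counterscreen for MrgX1 allosteric activators; fluorescence change taken during the second addition on a kinetic imager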
HEK293 Ca cntr2 = calcium response in parental HEK293 cells, primary screen, counter-screen for MrgX1 agonist project, cell-based, Fluo-4 calcium flux, duplicate, agonist mode; shares compounds with MrgX1 antagonist; Fluo-4 calcium fluorescence (FDSS); active compounds read high; fluorescence ratio F(max-min)/F0 at 10 µM; 4,000 tested, 8.7% active; AID 624115, 2012;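 active = calcium fluorescence ratio at least three times the spread of buffer wells, meaning a non-specific response in parental cells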
An asterisk follows results filed as active.

Results for CCCc1ccc(Oc2cn[nH]c2-c2ccc(O)c(C)c2O)cc1 ?
MrgX1 ag: inactive; MrgX1 allo act: inactive; RGS4 act: -9.1*; RGS4 inh: inactive; MrgX1 antagonist: -6.8*; RGS4 activ val: 93*; M3R Ca counter: 94*; MrgX1 ant reconf: inactive; HEK293 Ca flux: inactive; HEK293 Ca counter: inactive; HEK293 Ca cntr2: inactive

What do the screens show for `OCCCNc1ncnc2oc(-c3ccccc3)c(-c3ccccc3)c12`?
MrgX1 ag: inactive; MrgX1 allo act: inactive; RGS4 act: -8.4*; RGS4 inh: inactive; MrgX1 antagonist: -5*; RGS4 activ val: 0; M3R Ca counter: 0; MrgX1 ant reconf: inactive; HEK293 Ca flux: inactive; HEK293 Ca counter: inactive; HEK293 Ca cntr2: inactive

Results for O=C(CSc1nc2ccccc2c2c1CCCC2)N1CCOCC1 ?
MrgX1 ag: inactive; MrgX1 allo act: 19*; RGS4 act: -9.3*; RGS4 inh: inactive; MrgX1 antagonist: inactive; RGS4 activ val: 92*; M3R Ca counter: 92*; MrgX1 PAM conf: inactive; HEK293 Ca flux: inactive; HEK293 Ca counter: inactive; HEK293 Ca cntr2: inactive

Results for c1ccc(Cn2nnc3cnccc32)cc1 ?
MrgX1 ag: inactive; MrgX1 allo act: inactive; RGS4 act: -8.4*; RGS4 inh: inactive; MrgX1 antagonist: -6.7*; RGS4 activ val: 0; M3R Ca counter: 0; MrgX1 ant reconf: inactive; HEK293 Ca flux: inactive; HEK293 Ca counter: inactive; HEK293 Ca cntr2: inactive

What do the screens show for `COc1ccc(C(=O)NCc2nnc(SCC(=O)N3CCCCC3)o2)cc1OC`?
MrgX1 ag: inactive; MrgX1 allo act: inactive; RGS4 act: inactive; RGS4 inh: inactive; MrgX1 antagonist: inactive

How did CCOC(=O)CSc1nc2ccc(N)cc2s1 do in these assays?
MrgX1 ag: inactive; MrgX1 allo act: inactive; RGS4 act: inactive; RGS4 inh: inactive; MrgX1 antagonist: inactive

How did O=C(Nc1ccc(N2CCOCC2)cc1)C1CCCN(S(=O)(=O)c2cccc(C(F)(F)F)c2)C1 (stereo unspecified) do in these assays?
MrgX1 ag: inactive; MrgX1 allo act: inactive; RGS4 act: inactive; RGS4 inh: inactive; MrgX1 antagonist: inactive

Results for CCCOc1ccc(C(=O)NC(=S)NNC(=O)c2c(-c3ccccc3)noc2C)cc1 ?
MrgX1 ag: 105*; MrgX1 allo act: inactive; RGS4 act: -11*; RGS4 inh: inactive; MrgX1 antagonist: inactive; RGS4 activ val: 92*; M3R Ca counter: 82*; MrgX1 ag reconf: 690%*; HEK293 Ca flux: inactive; HEK293 Ca counter: inactive; HEK293 Ca cntr2: 115*

Results for CCOc1ccc(CN(C)C(=O)CNC(=O)c2ccc(Br)o2)cc1OC ?
MrgX1 ag: inactive; MrgX1 allo act: inactive; RGS4 act: inactive; RGS4 inh: inactive; MrgX1 antagonist: inactive

What do the screens show for `COc1ccc(CCNc2oc(COc3ccccc3F)nc2C#N)cc1OC`?
MrgX1 ag: inactive; MrgX1 allo act: inactive; MrgX1 antagonist: inactive

How did COc1ccc(CC(=O)Nc2cccc(-c3nnc(-c4cccc(C)c4)o3)c2)cc1OC do in these assays?
MrgX1 ag: inactive; MrgX1 allo act: inactive; RGS4 act: -9.9*; RGS4 inh: inactive; MrgX1 antagonist: -12*; RGS4 activ val: 94*; M3R Ca counter: 94*; MrgX1 ant reconf: 5.5%*; HEK293 Ca flux: inactive; HEK293 Ca counter: inactive; HEK293 Ca cntr2: inactive

Results for COc1cccc(NC(=O)Nc2nc(-c3ccc(OC)c(OC)c3)cs2)c1 ?
MrgX1 ag: inactive; MrgX1 allo act: inactive; RGS4 act: -8.1*; RGS4 inh: inactive; MrgX1 antagonist: -7*; RGS4 activ val: 92*; M3R Ca counter: 85*; MrgX1 ant reconf: 22%*; HEK293 Ca flux: inactive; HEK293 Ca counter: inactive; HEK293 Ca cntr2: inactive

How did COc1cc(Cl)c(CN2CCCC(CO)(Cc3cccc(Cl)c3)C2)cc1OC (stereo unspecified) do in these assays?
MrgX1 ag: inactive; MrgX1 allo act: inactive; RGS4 act: inactive; RGS4 inh: inactive; MrgX1 antagonist: inactive

Results for COC(=O)Cc1c(C)c2ccc(OC3CCCCC3=O)c(C)c2oc1=O (stereo unspecified) ?
MrgX1 ag: inactive; MrgX1 allo act: inactive; RGS4 act: inactive; RGS4 inh: inactive; MrgX1 antagonist: inactive

What do the screens show for `CC(=O)c1c(C)[nH]c(C(=O)OCCOc2ccccc2)c1C`?
MrgX1 ag: inactive; MrgX1 allo act: inactive; RGS4 act: inactive; RGS4 inh: inactive; MrgX1 antagonist: inactive
